Tests used:
[1] = Cytotoxicity against human H1299 cells assessed as cell growth at 10 uM after 48 hrs by MTT assay; format: functional; conditions: NCI-H1299, 48 h, read-out: Activity
Outline: (§1)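 H1299 non-small lung cancer cells were grown in RPMI 1640 with 10% FBS and penicillin/streptomycin at 37 °C in 5% CO2. About 2×10³ cells were seeded per well and held 24 h, then washed with PBS and given fresh medium. Compound, freshly dissolved in DMSO and diluted in complete medium, was added for 48 h. MTT was read at 550 nm after SDS/DMF lysis at 37 °C for 16 h. Values are from three experiments, untreated = 100%, ±SD.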

[2] = Cytotoxicity against human H1299 cells assessed as cell growth at 1 uM after 48 hrs by MTT assay; format: functional; conditions: NCI-H1299, 48 h, read-out: Activity; outline: as §1
[3] = Inhibition of human TERT expression in H1299 cells at 1 uM after 24 hrs by secreted alkaline phosphatase reporter gene assay relative to control; values are per cent of control; conditions: NCI-H1299
[4] = Cytotoxicity against human H1299 cells assessed as cell growth at 100 uM after 48 hrs by MTT assay; format: functional; conditions: NCI-H1299, 48 h, read-out: Activity; outline: as §1
[5] = Inhibition of human TERT expression in H1299 cells at 10 uM after 24 hrs by secreted alkaline phosphatase reporter gene assay relative to control; values are per cent of control; conditions: NCI-H1299
[6] = Inhibition of human TERT expression in H1299 cells at 100 uM after 24 hrs by secreted alkaline phosphatase reporter gene assay relative to control; values are per cent of control; conditions: NCI-H1299

| Compound | growth at 10 µM [1] [%] | growth at 1 µM [2] [%] | level, % of control [3] [%] | growth at 100 µM [4] [%] | level, % of control [5] [%] | level, % of control [6] [%] |
| --- | --- | --- | --- | --- | --- | --- |
| COC(=O)[C@@H](C)NCC(=O)Nc1cccc2c1C(=O)c1c(NC(=O)CN[C@H](C)C(=O)OC)cccc1C2=O | 50 | 56 | 83 | 10 | 74 | 66 |
| COC(=O)CN(C)CC(=O)Nc1cccc2c1C(=O)c1c(NC(=O)CN(C)CC(=O)OC)cccc1C2=O | 88 | 71 | 106 | 46 | 95 | 73 |
| O=C(CNCc1cccc(C(F)(F)F)c1)Nc1cccc2c1C(=O)c1c(NC(=O)CNCc3cccc(C(F)(F)F)c3)cccc1C2=O | 93 | 97 | 75 | 93 | 84 | 33 |
| CCCN(C)CC(=O)Nc1cccc2c1C(=O)c1c(NC(=O)CN(C)CCC)cccc1C2=O | 108 | 108 | 85 | 97 | 87 | 45 |
| COc1cccc2c1C(=O)c1c(O)c3c(c(O)c1C2=O)C[C@@](O)(C(=O)CO)C[C@@H]3O[C@H]1C[C@H](N)[C@H](O)[C@H](C)O1 [DOXORUBICIN] | 0 | 17 | 33 | 0 | 13 | 5 |
| COC(=O)[C@H](CCSC)NCC(=O)Nc1cccc2c1C(=O)c1c(NC(=O)CN[C@@H](CCSC)C(=O)OC)cccc1C2=O | 78 | 99 | 105 | 60 | 94 | 24 |
| COC(=O)[C@@H]1CCCN1CC(=O)Nc1cccc2c1C(=O)c1c(NC(=O)CN3CCC[C@H]3C(=O)OC)cccc1C2=O | 104 | 88 | 87 | 93 | 59 | 8 |
| O=C1c2c(O)ccc(O)c2C(=O)c2c(NCCNCCO)ccc(NCCNCCO)c21 [MITOXANTRONE] | 0 | 23 | 20 | 0 | 9 | 7 |
| CCN(C)CC(=O)Nc1cccc2c1C(=O)c1c(NC(=O)CN(C)CC)cccc1C2=O | 101 | 100 | 102 | 73 | 95 | 20 |
| COC(=O)[C@@H](NCC(=O)Nc1cccc2c1C(=O)c1c(NC(=O)CN[C@H](C(=O)OC)c3ccccc3)cccc1C2=O)c1ccccc1 | 59 | 77 | 97 | 18 | 74 | 42 |
| CCN(CC)CCC(=O)Nc1cccc2c1C(=O)c1c(NC(=O)CCN(CC)CC)cccc1C2=O | 30 | 97 | 99 | 4 | 35 | 0 |
| CNCCC(=O)Nc1cccc2c1C(=O)c1c(NC(=O)CCNC)cccc1C2=O | 107 | 117 | 101 | 33 | 97 | 22 |
| COC(=O)[C@H](CC(C)C)NCC(=O)Nc1cccc2c1C(=O)c1c(NC(=O)CN[C@@H](CC(C)C)C(=O)OC)cccc1C2=O | 102 | 112 | 101 | 96 | 101 | 88 |
| CC(C)NCC(=O)Nc1cccc2c1C(=O)c1c(NC(=O)CNC(C)C)cccc1C2=O | 86 | 89 | 103 | 14 | 101 | 35 |
| COC(=O)[C@H](COC(C)(C)C)NCC(=O)Nc1cccc2c1C(=O)c1c(NC(=O)CN[C@@H](COC(C)(C)C)C(=O)OC)cccc1C2=O | 128 | 127 | 98 | 91 | 94 | 98 |
